Calls of active or inactive are those of the source. The rule behind the calls is not given here.
What was measured:
Type in all cases: functional
[1] = Peroxynitrite scavenging activity assessed as inhibition of DHR oxidation at 62 uM
Outline: (§1)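 Buffer of 90 mM NaCl, 50 mM Na3PO4, 5 mM KCl, pH 7.4, with 100 µM DTPA. Final: DHR 5 µM, ONOO− 600 nM, compounds in DMSO. 37 °C, fluorescence (ex 485/em 528 nm) after 2 min. % inhibition of DHR oxidation. Ebselen control. Four experiments in triplicate.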

[2] = Nitric oxide scavenging activity assessed as inhibition of DAF2 oxidation at 100 uM
Outline: (§2)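 NOC-5 (10 µM final) as NO donor, DAF-2 5 µM in 50 mM KH2PO4 pH 7.4, compounds in DMSO. After 30 min at 37 °C, DAF-2T fluorescence read (ex 485/em 528 nm). Value is % inhibition of DAF-2 oxidation. Rutin control.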

[3] = Peroxynitrite scavenging activity assessed as inhibition of DHR oxidation in presence of NaHCo3 at 62 uM
Outline: (§3)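 Parallel peroxynitrite set with 25 mM NaHCO3 added to mimic physiological CO2. Otherwise the same: 100 µM DTPA phosphate/NaCl/KCl buffer pH 7.4, DHR 5 µM, ONOO− 600 nM, compounds in DMSO. 37 °C, 2 min, fluorescence ex 485/em 528 nm. % inhibition of DHR oxidation. Four experiments in triplicate.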

[4] = Hypochlorous acid scavenging activity at 50 uM assessed as inhibition of DHR oxidation
Outline: (§4)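 HOCl made fresh by bringing 1% NaOCl to pH 6.2 with H2SO4, quantified at 235 nm. Final: DHR 5 µM, HOCl 5 µM in 100 mM phosphate pH 7.4, compounds in ethanol. Run at 37 °C; rhodamine 123 fluorescence (ex 485/em 528 nm) read immediately. % inhibition of DHR oxidation. Lipoic acid control. Four experiments in triplicate.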

[5] = Singlet oxygen scavenging activity at 100 uM assessed as inhibition of DHR oxidation
Outline: (§5)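 Singlet oxygen from thermal breakdown of the endoperoxide NDPO2 (1 mM final), with histidine 10 mM and DHR 50 µM in 100 mM phosphate pH 7.4. Compounds in DMSO. After 30 min at 37 °C, rhodamine 123 fluorescence (ex 485/em 528 nm). % inhibition of DHR oxidation. Penicillamine control. Four experiments in triplicate.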

[6] = Superoxide radical scavenging activity at 125 uM by NBT reduction assay
Outline: (§6)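 Superoxide generated by NADH/PMS at room temperature. Final: NADH 166 µM, NBT 43 µM, PMS 2.7 µM in 19 mM phosphate pH 7.4; compounds in DMSO. NBT reduction to diformazan followed at 560 nm for 2 min. % inhibition. Propyl gallate control. Four experiments in triplicate.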

[7] = Hydrogen peroxide scavenging activity at 250 uM by assessed as inhibition of lucigenin oxidation
Outline: (§7)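 Chemiluminescence assay of H2O2-induced lucigenin oxidation, 37 °C, 50 mM Tris-HCl pH 7.4. Final concentrations: lucigenin 0.8 mM, 1% H2O2. Compounds in DMSO at various concentrations. Signal read right after the plate goes into the reader. Reported as % inhibition of lucigenin oxidation. Ascorbic acid as positive control. Four experiments, each in triplicate.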

[8] = Nitric oxide scavenging activity assessed as inhibition of DAF2 oxidation; outline: as §2
[9] = Hypochlorous acid scavenging activity assessed as inhibition of DHR oxidation; outline: as §4
[10] = Superoxide radical scavenging activity by NBT reduction assay; outline: as §6
[11] = Hydrogen peroxide scavenging activity by assessed as inhibition of lucigenin oxidation; outline: as §7
[12] = Peroxynitrite scavenging activity assessed as inhibition of DHR oxidation in presence of NaHCo3; outline: as §3
[13] = Singlet oxygen scavenging activity by assessed as inhibition of DHR oxidation; outline: as §5
[14] = Peroxynitrite scavenging activity assessed as inhibition of DHR oxidation; outline: as §1
[15] = Singlet oxygen scavenging activity at 1 mM assessed inhibition of as DHR oxidation; outline: as §5
[16] = Peroxynitrite scavenging activity assessed as inhibition of DHR oxidation at 500 uM; outline: as §1
[17] = Nitric oxide scavenging activity assessed as inhibition of DAF2 oxidation at 250 uM; outline: as §2
[18] = Peroxynitrite scavenging activity assessed as inhibition of DHR oxidation in presence of NaHCo3 at 500 uM; outline: as §3
[19] = Hypochlorous acid scavenging activity at 125 uM assessed as inhibition of DHR oxidation; outline: as §4
[20] = Peroxynitrite scavenging activity assessed as inhibition of DHR oxidation at 150 uM; outline: as §1
[21] = Peroxynitrite scavenging activity assessed as inhibition of DHR oxidation in presence of NaHCo3 at 150 uM; outline: as §3
[22] = Singlet oxygen scavenging activity at 200 uM assessed as inhibition of DHR oxidation; outline: as §5
[23] = Singlet oxygen scavenging activity at 500 uM assessed as inhibition of DHR oxidation; outline: as §5
[24] = Superoxide radical scavenging activity at 100 uM by NBT reduction assay; outline: as §6
[25] = Hypochlorous acid scavenging activity at 100 uM assessed as inhibition of DHR oxidation; outline: as §4
[26] = Hypochlorous acid scavenging activity at 25 uM assessed as inhibition of DHR oxidation; outline: as §4
[27] = Singlet oxygen scavenging activity at 40 uM assessed as inhibition of DHR oxidation; outline: as §5
[28] = Nitric oxide scavenging activity assessed as inhibition of DAF2 oxidation at 50 uM; outline: as §2

Row | IC50 [8] | IC50 [9] | IC50 [10] | IC50 [12] | IC50 [13] | IC50 [14] | SMILES | Activity [7] | further results
1 | 0.34 µM | 32.1 µM | 71.3 µM | 0.44 µM | 7.9 µM | 0.24 µM | O=c1cc(/C=C/c2ccc(O)c(O)c2)oc2ccccc12 |  | IC50 [11]: 183 µM
2 |  | 146 µM |  |  |  |  | O=c1cc(-c2ccccc2)oc2cc(O)ccc12 [7-HYDROXYFLAVONE] | inactive | Activity [15]: inactive; Activity [16]: inactive; Activity [17]: inactive; Activity [18]: inactive; Activity [6]: inactive
3 |  | 72.3 µM |  |  |  |  | O=c1cc(/C=C/c2ccccc2)oc2cc(O)ccc12 | inactive | Activity [15]: inactive; Activity [16]: inactive; Activity [17]: inactive; Activity [18]: inactive; inhibition [6]: 40%
4 |  | 8.5 µM | 77.7 µM | 1.21 µM | 183 µM | 1.25 µM | O=c1cc(/C=C/c2ccc(O)cc2)oc2cc(O)cc(O)c12 |  | inhibition [17]: 21%; inhibition [7]: 36%
5 |  | 3.9 µM |  | 140 µM |  | 188 µM | O=c1cc(-c2ccccc2)oc2cc(O)cc(O)c12 [CHRYSIN] | inactive | Activity [23]: inactive; inhibition [17]: 20%; Activity [6]: inactive
6 |  | 3.9 µM |  | 21.2 µM |  | 76.1 µM | O=c1cc(-c2ccc(O)cc2)oc2cc(O)cc(O)c12 [APIGENIN] | inactive | inhibition [24]: 35%; inhibition [15]: 30%; Activity [17]: inactive
7 |  | 92 µM | 66.2 µM | 1.65 µM | 266 µM | 1.4 µM | O=c1cc(/C=C/c2ccc(O)cc2)oc2cc(O)ccc12 | inactive | inhibition [17]: 23%
8 |  |  |  | 1.23 µM | 245 µM | 1.2 µM | O=c1cc(/C=C/c2ccc(O)cc2)oc2ccccc12 | inactive | inhibition [17]: 46%; inhibition [6]: 32%; inhibition [25]: 34%
9 | 0.29 µM | 18 µM | 51 µM | 0.61 µM | 10.1 µM | 0.3 µM | O=c1cc(/C=C/c2ccc(O)c(O)c2)oc2cc(O)ccc12 |  | IC50 [11]: 114 µM
10 |  | 2.4 µM |  |  |  |  | O=C(O)CCCCC1CCSS1 (stereo not drawn) [LIPOIC ACID, ALPHA] |  | 
11 | 0.24 µM | 16.9 µM | 80.4 µM | 0.51 µM | 4.9 µM | 0.26 µM | O=c1cc(/C=C/c2ccc(O)c(O)c2)oc2cccc(O)c12 |  | IC50 [11]: 48.9 µM
12 | 73.9 µM | 5.7 µM |  | 40.6 µM | 163 µM | 46.6 µM | O=c1cc(/C=C/c2ccccc2)oc2cc(O)cc(O)c12 | inactive | inhibition [6]: 27%

The remaining lines, values behind:

Row | SMILES | IC50 [8] | IC50 [9] | IC50 [10] | IC50 [12] | IC50 [13] | IC50 [14] | Activity [7] | further results
13 | O=c1cc(-c2ccccc2)oc2cccc(O)c12 |  |  |  |  |  |  | inactive | Activity [1]: inactive; Activity [2]: inactive; Activity [3]: inactive; inhibition [4]: 17%; Activity [5]: inactive; Activity [6]: inactive
14 | C[C@@H]1O[C@@H](OC[C@H]2O[C@@H](Oc3c(-c4ccc(O)c(O)c4)oc4cc(O)cc(O)c4c3=O)[C@H](O)[C@@H](O)[C@@H]2O)[C@H](O)[C@H](O)[C@H]1O [RUTIN] | 3.66 µM |  |  |  |  |  |  | 
15 | O=c1c(O)c(-c2ccc(O)c(O)c2)oc2cc(O)cc(O)c12 [QUERCETIN] | 1.95 µM | 1.1 µM | 47.3 µM | 0.44 µM | 5.3 µM | 0.26 µM |  | IC50 [11]: 785 µM
16 | CC(C)(S)[C@@H](N)C(=O)O [PENICILLAMINE] |  |  |  |  | 4.9 µM |  |  | 
17 | CCCOC(=O)c1cc(O)c(O)c(O)c1 [PROPYL GALLATE] |  |  | 24.6 µM |  |  |  |  | 
18 | O=c1c2ccccc2[se]n1-c1ccccc1 [EBSELEN] |  |  |  | 4.63 µM |  | 0.91 µM |  | 
19 | O=c1cc(/C=C/c2ccccc2)oc2ccccc12 |  |  |  |  |  |  | inactive | inhibition [19]: 10%; Activity [2]: inactive; inhibition [20]: 27%; inhibition [21]: 27%; Activity [22]: inactive; Activity [6]: inactive
20 | O=c1cc(/C=C/c2ccc(O)c(O)c2)oc2cc(O)cc(O)c12 | 0.51 µM | 3.9 µM | 48.9 µM | 0.63 µM | 6.5 µM | 0.26 µM |  | IC50 [11]: 50.3 µM
21 | O=c1cc(-c2ccc(O)c(O)c2)oc2cc(O)cc(O)c12 [LUTEOLIN] | 2.61 µM | 7.1 µM | 58.5 µM | 0.64 µM | 23.4 µM | 0.3 µM |  | IC50 [11]: 900 µM
22 | O=c1cc(/C=C/c2ccc(O)cc2)oc2cccc(O)c12 |  |  |  | 0.98 µM |  | 1.04 µM |  | inhibition [26]: 29%; inhibition [27]: 29%; Activity [24]: inactive; Activity [28]: inactive; inhibition [7]: 40%
23 | O=C1O[C@H]([C@@H](O)CO)C(O)=C1O [ASCORBIC ACID] |  |  |  |  |  |  |  | IC50 [11]: 626 µM
24 | O=c1cc(/C=C/c2ccccc2)oc2cccc(O)c12 |  |  |  |  |  |  | inactive | Activity [1]: inactive; Activity [3]: inactive; inhibition [4]: 17%; Activity [28]: inactive; Activity [5]: inactive; Activity [6]: inactive
